Measurements published in the RNAGym collection of RNA variant scans (doi:10.1002/anie.201605470).

B1: Osa-1-4 twister ribozyme (parent)
chain: CCGCCUAACACUGCCAAUGCCGGUCCCAAGCCCGGAUAAAAGUGGAGGGGGCGG

Variants of: B1
Assay: self-cleavage, relative activity (ratio to wild type); higher = more cleavage; co-transcriptional
Procedure, shortened: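 The 48 positions downstream of the cleavage site in a 54-nucleotide Oryza sativa twister ribozyme template were synthesised at 97 % wild-type base and 1 % of each other base. The template was transcribed in vitro at 37 °C for 2 h, with self-cleavage allowed during transcription. Reads with or without upstream sequence after deep sequencing marked cleavage status, and relative activity is fraction cleaved normalised to wild type.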

Going from C27A U37C to C27A U37G, the self-cleavage rises from 0.32 to 0.42.

C27A U43A and C27A U43C are the same in self-cleavage: 0.1 for the first, 0.1 for the second.

Going from C27A U43G to C27G, the self-cleavage falls from 0.15 to 0.13.

Going from C27G C9A to C27G C9G, the self-cleavage rises from 0.03 to 0.07.

Compared with C27G C9U, C27G C31A is lower in self-cleavage: 0.05 for the first, 0.01 for the second.

C27G C31G and C27G C31U are the same in self-cleavage: 0.06 for the first, 0.06 for the second.

Going from C27G C32A to C27G C32G, the self-cleavage rises from 0.02 to 0.05.

Compared with C27G C32U, C27G C33A is lower in self-cleavage: 0.05 for the first, 0.03 for the second.

C27G C33G and C27G C33U are the same in self-cleavage: 0.05 for the first, 0.05 for the second.

Going from C27G C52A to C27G C52G, the self-cleavage rises from 0.08 to 0.14.

First: C27G C52U
Second: C27G G13A
The self-cleavage of the first is higher: 0.16 for the first, 0.03 for the second.

C27G G13C and C27G G13U are the same in self-cleavage: 0.01 for the first, 0.01 for the second.

Compared with C27G G19A, C27G G19C is lower in self-cleavage: 0.06 for the first, 0.03 for the second.

First: C27G G19U
Second: C27G G22A
The self-cleavage of the first is lower: 0.04 for the first, 0.05 for the second.

Compared with C27G G22C, C27G G22U is higher in self-cleavage: 0.03 for the first, 0.04 for the second.

Compared with C27G G23A, C27G G23C is lower in self-cleavage: 0.05 for the first, 0.03 for the second.

C27G G23U and C27G G30A are the same in self-cleavage: 0.02 for the first, 0.02 for the second.

C27G G30C and C27G G30U are the same in self-cleavage: 0.02 for the first, 0.02 for the second.

Compared with C27G G34A, C27G G34C is lower in self-cleavage: 0.07 for the first, 0.05 for the second.

Going from C27G G34U to C27G G35A, the self-cleavage rises from 0.08 to 0.12.

Going from C27G G35C to C27G G35U, the self-cleavage rises from 0.04 to 0.1.

Compared with C27G G42A, C27G G42C is higher in self-cleavage: 0.06 for the first, 0.07 for the second.

Going from C27G G42U to C27G G44A, the self-cleavage rises from 0.02 to 0.06.

Going from C27G G44C to C27G G44U, the self-cleavage falls from 0.08 to 0.05.

Going from C27G G45A to C27G G45C, the self-cleavage rises from 0.02 to 0.03.

First: C27G G45U
Second: C27G G47A
The self-cleavage of the first is lower: 0.02 for the first, 0.15 for the second.

Going from C27G G47C to C27G G47U, the self-cleavage falls from 0.86 to 0.21.

Compared with C27G G48A, C27G G48C is lower in self-cleavage: 0.04 for the first, 0.03 for the second.

Compared with C27G G48U, C27G G49A is higher in self-cleavage: 0.02 for the first, 0.04 for the second.

First: C27G G49C
Second: C27G G49U
The self-cleavage of the first is lower: 0.03 for the first, 0.04 for the second.

First: C27G G50A
Second: C27G G50C
The self-cleavage of the first is higher: 0.09 for the first, 0.05 for the second.

Compared with C27G G50U, C27G G51A is lower in self-cleavage: 0.07 for the first, 0.05 for the second.

Going from C27G G51C to C27G G51U, the self-cleavage rises from 0.02 to 0.04.

Compared with C27G G53A, C27G G53C is lower in self-cleavage: 0.06 for the first, 0.02 for the second.

First: C27G G53U
Second: C27G G54A
The self-cleavage of the first is lower: 0.03 for the first, 0.06 for the second.

First: C27G G54C
Second: C27G G54U
The self-cleavage of the first is lower: 0.04 for the first, 0.12 for the second.

C27G U12A and C27G U12C are the same in self-cleavage: 0.05 for the first, 0.05 for the second.

Compared with C27G U12G, C27G U18A is higher in self-cleavage: 0.06 for the first, 0.09 for the second.

Compared with C27G U18C, C27G U18G is higher in self-cleavage: 0.09 for the first, 0.17 for the second.

Going from C27G U24A to C27G U24C, the self-cleavage rises from 0.03 to 0.04.

Compared with C27G U24G, C27G U37A is higher in self-cleavage: 0.02 for the first, 0.08 for the second.

First: C27G U37C
Second: C27G U37G
The self-cleavage of the first is lower: 0.1 for the first, 0.16 for the second.

Compared with C27G U43A, C27G U43C is lower in self-cleavage: 0.08 for the first, 0.06 for the second.

First: C27G U43G
Second: C27U
The self-cleavage of the first is lower: 0.06 for the first, 0.33 for the second.

Compared with C27U C9A, C27U C9G is higher in self-cleavage: 0.02 for the first, 0.09 for the second.

First: C27U C9U
Second: C27U C31A
The self-cleavage of the first is higher: 0.1 for the first, 0.02 for the second.

First: C27U C31G
Second: C27U C31U
The self-cleavage of the first is lower: 0.06 for the first, 0.07 for the second.

First: C27U C32A
Second: C27U C32G
The self-cleavage of the first is lower: 0.04 for the first, 0.05 for the second.

First: C27U C32U
Second: C27U C33A
The self-cleavage of the first is higher: 0.06 for the first, 0.05 for the second.

Going from C27U C33G to C27U C33U, the self-cleavage rises from 0.05 to 0.13.

Going from C27U C52A to C27U C52G, the self-cleavage rises from 0.21 to 0.25.

Compared with C27U C52U, C27U G13A is lower in self-cleavage: 0.37 for the first, 0.04 for the second.

C27U G13C and C27U G13U are the same in self-cleavage: 0.01 for the first, 0.01 for the second.

First: C27U G19A
Second: C27U G19C
The self-cleavage of the first is higher: 0.08 for the first, 0.04 for the second.

First: C27U G19U
Second: C27U G22A
The self-cleavage of the first is lower: 0.05 for the first, 0.12 for the second.

First: C27U G22C
Second: C27U G22U
The self-cleavage of the first is lower: 0.03 for the first, 0.06 for the second.

Compared with C27U G23A, C27U G23C is lower in self-cleavage: 0.07 for the first, 0.03 for the second.

Compared with C27U G23U, C27U G30A is lower in self-cleavage: 0.03 for the first, 0.02 for the second.

Compared with C27U G30C, C27U G30U is higher in self-cleavage: 0.02 for the first, 0.05 for the second.

First: C27U G34A
Second: C27U G34C
The self-cleavage of the first is higher: 0.18 for the first, 0.08 for the second.

First: C27U G34U
Second: C27U G35A
The self-cleavage of the first is lower: 0.15 for the first, 0.31 for the second.

First: C27U G35C
Second: C27U G35U
The self-cleavage of the first is lower: 0.06 for the first, 0.19 for the second.

Compared with C27U G42A, C27U G42C is lower in self-cleavage: 0.08 for the first, 0.07 for the second.

Going from C27U G42U to C27U G44A, the self-cleavage rises from 0.03 to 0.08.

Going from C27U G44C to C27U G44U, the self-cleavage rises from 0.1 to 0.12.

Going from C27U G45A to C27U G45C, the self-cleavage falls from 0.05 to 0.04.

First: C27U G45U
Second: C27U G47A
The self-cleavage of the first is lower: 0.04 for the first, 0.88 for the second.

Going from C27U G47C to C27U G47U, the self-cleavage falls from 0.42 to 0.11.

Going from C27U G48A to C27U G48C, the self-cleavage rises from 0.04 to 0.05.

First: C27U G48U
Second: C27U G49A
The self-cleavage of the first is lower: 0.03 for the first, 0.05 for the second.

C27U G49C and C27U G49U are the same in self-cleavage: 0.04 for the first, 0.04 for the second.

Compared with C27U G50A, C27U G50C is lower in self-cleavage: 0.18 for the first, 0.09 for the second.

Going from C27U G50U to C27U G51A, the self-cleavage falls from 0.12 to 0.11.

First: C27U G51C
Second: C27U G51U
The self-cleavage of the first is lower: 0.04 for the first, 0.07 for the second.

First: C27U G53A
Second: C27U G53C
The self-cleavage of the first is higher: 0.12 for the first, 0.05 for the second.

First: C27U G53U
Second: C27U G54A
The self-cleavage of the first is lower: 0.08 for the first, 0.14 for the second.

Compared with C27U G54C, C27U G54U is higher in self-cleavage: 0.12 for the first, 0.31 for the second.

First: C27U U12A
Second: C27U U12C
The self-cleavage of the first is higher: 0.1 for the first, 0.07 for the second.

Going from C27U U12G to C27U U18A, the self-cleavage rises from 0.07 to 0.24.

First: C27U U18C
Second: C27U U18G
The self-cleavage of the first is lower: 0.21 for the first, 0.37 for the second.

Going from C27U U24A to C27U U24C, the self-cleavage rises from 0.04 to 0.06.

Compared with C27U U24G, C27U U37A is higher in self-cleavage: 0.01 for the first, 0.16 for the second.

Going from C27U U37C to C27U U37G, the self-cleavage rises from 0.32 to 0.37.

C27U U43A gave a self-cleavage of 0.11.
